In ChEMBL document CHEMBL3352220, “Design, synthesis, anticancer activity and docking studies of novel 4-morpholino-7,8-dihydro-5H-thiopyrano[4,3-d]pyrimidine derivatives as mTOR inhibitors” (Bioorg Med Chem, 2014):

Key:
[1] = target: Phosphatidylinositol 4,5-bisphosphate 3-kinase catalytic subunit alpha isoform (Homo sapiens) (UniProt P42336); assay: Inhibition of PI3K-alpha (unknown origin) using l-alpha-phosphatidylinositol as substrate at 10 uM after 60 mins by luminescence assay
[2] = target: T1, Serine/threonine-protein kinase mTOR (Homo sapiens, UniProt P42345); assay: Inhibition of mTOR kinase (unknown origin) after 1 hr by TR-FRET assay
[3] = Cytotoxicity against human PC3 cells after 72 hrs by MTT assay; format: functional, cell-based; conditions: PC-3, 72 h
Procedure, shortened: (§1)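 Cells grown in MEM with 10% FBS; ~4 × 10³ cells/well plated and held 24 h at 37 °C, 5% CO2. Compounds added at indicated final concentrations for 72 h. MTT added, 4 h at 37 °C; formazan dissolved in DMSO, absorbance read at 492 nm against 630 nm reference. Tested three times per cell line; inhibition rates or IC50 averaged from two determinations.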

[4] = test system: PC-3; assay: Selectivity ratio of BMCL-200908069-1 IC50 to compound IC50 for human PC3 cells; format: functional
[5] = Selectivity ratio of BMCL-200908069-1 IC50 to compound IC50 for human H460 cells; format: functional
[6] = Cytotoxicity against human H460 cells after 72 hrs by MTT assay; format: functional, cell-based; conditions: NCI-H460, 72 h; procedure, shortened: as §1
[7] = target: T1, Serine/threonine-protein kinase mTOR; assay: Selectivity ratio of BMCL-200908069-1 IC50 to compound IC50 for mTOR kinase (unknown origin)

Sequence of Phosphatidylinositol 4,5-bisphosphate 3-kinase catalytic subunit alpha isoform (Homo sapiens) (P42336 whole entry, canonical isoform): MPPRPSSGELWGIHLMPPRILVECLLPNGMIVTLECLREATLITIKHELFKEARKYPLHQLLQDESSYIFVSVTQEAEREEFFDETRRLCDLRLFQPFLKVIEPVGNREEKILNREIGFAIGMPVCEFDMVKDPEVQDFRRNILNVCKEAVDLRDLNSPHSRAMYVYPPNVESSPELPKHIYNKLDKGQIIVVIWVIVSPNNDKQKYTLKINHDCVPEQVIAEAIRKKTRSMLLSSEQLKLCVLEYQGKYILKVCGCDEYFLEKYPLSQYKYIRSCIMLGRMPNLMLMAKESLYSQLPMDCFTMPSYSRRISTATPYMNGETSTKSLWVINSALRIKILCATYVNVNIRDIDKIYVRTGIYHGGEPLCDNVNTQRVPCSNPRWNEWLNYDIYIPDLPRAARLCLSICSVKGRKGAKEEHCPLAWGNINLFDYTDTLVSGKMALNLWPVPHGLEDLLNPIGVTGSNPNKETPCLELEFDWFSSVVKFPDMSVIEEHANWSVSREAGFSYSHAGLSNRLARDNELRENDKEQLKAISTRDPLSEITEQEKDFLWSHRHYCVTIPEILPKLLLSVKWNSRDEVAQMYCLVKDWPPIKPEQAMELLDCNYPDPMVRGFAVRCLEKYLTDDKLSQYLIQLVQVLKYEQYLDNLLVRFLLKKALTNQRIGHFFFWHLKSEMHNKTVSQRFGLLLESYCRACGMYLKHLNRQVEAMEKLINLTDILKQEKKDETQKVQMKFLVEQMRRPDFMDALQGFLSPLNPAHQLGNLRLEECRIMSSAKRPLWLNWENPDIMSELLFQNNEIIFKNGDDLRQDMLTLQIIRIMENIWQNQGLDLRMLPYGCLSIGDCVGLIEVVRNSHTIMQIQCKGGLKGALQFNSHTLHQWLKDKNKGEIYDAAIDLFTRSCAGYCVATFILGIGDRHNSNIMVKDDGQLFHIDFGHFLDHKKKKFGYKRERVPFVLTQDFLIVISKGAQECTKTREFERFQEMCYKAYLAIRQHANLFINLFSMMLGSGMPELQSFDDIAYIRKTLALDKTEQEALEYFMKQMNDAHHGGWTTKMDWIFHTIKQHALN

SMILES	inhibition [1] [%]	IC50 [2] [nM]	IC50 [3] [µM]	Ratio IC50 [4]	Ratio IC50 [5]	IC50 [6] [µM]	Ratio IC50 [7]
Oc1c(Br)cc(/C=N/Nc2nc3c(c(N4CCOCC4)n2)CSCC3)cc1Br	21.6	2670	> 20				
O=S1(=O)CCc2nc(N/N=C/c3cc(Br)c(O)c(Br)c3)nc(N3CCOCC3)c2C1	24.9	6930	> 20				
COc1cc(/C=N/Nc2nc3c(c(N4CCOCC4)n2)CSCC3)cc(OC)c1O	12	800	11.9	1.37	1.28	7.43	1.71
COc1cc(/C=N/Nc2nc(N3CCOCC3)nc(N3CCOCC3)n2)cc(OC)c1O		1370	16.3			9.52	
COc1cc(/C=N/Nc2nc3c(c(N4CCOCC4)n2)CS(=O)(=O)CC3)cc(OC)c1O	6.2	2200	> 20				
Oc1ccc(/C=N/Nc2nc3c(c(N4CCOCC4)n2)CSCC3)cc1Br	18.8	1940	14.4			10.8	
